Measured values as given in ChEMBL document CHEMBL3784932, “Design, synthesis and docking studies of novel dipeptidyl boronic acid proteasome inhibitors constructed from αα- and αβ-amino acids” (Bioorg Med Chem Lett, 2016).

Assays:
[1] = target: T1, Proteasome Macropain subunit MB1 (Homo sapiens, UniProt P28074); assay: Inhibition of chymotrypsin like activity of human erythrocyte-derived 20S proteasome preincubated for 10 mins using Suc-LLVY-AMC as substrate after 60 mins by fluorescence assay
T1 sequence (P28074 whole entry): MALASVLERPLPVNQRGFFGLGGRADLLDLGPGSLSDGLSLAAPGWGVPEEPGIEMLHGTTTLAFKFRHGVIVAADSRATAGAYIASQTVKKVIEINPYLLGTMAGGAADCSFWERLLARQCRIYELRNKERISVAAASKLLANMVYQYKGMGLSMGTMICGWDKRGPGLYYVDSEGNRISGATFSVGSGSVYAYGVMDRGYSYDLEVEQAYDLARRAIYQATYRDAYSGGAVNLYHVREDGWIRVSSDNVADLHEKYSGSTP
Procedure, shortened: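 Enzymatic IC50 from eight inhibitor concentrations, each point assayed in duplicate; β5 (chymotrypsin-like) subunit of human proteasome.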

[2] = Cytotoxicity against human U266 cells after 72 hrs by MTS assay; assay type: functional, cell-based; conditions: U-266, 72 h
Procedure, shortened: (§1)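 Cellular IC50 from a ten-concentration series, each concentration tested in triplicate.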

[3] = Cytotoxicity against human RPMI8226 cells after 72 hrs by MTS assay; assay type: functional, cell-based; conditions: RPMI-8226, 72 h; procedure, shortened: as §1
[4] = Cytotoxicity against human ARH77 cells after 72 hrs by MTS assay; assay type: functional, cell-based; conditions: ARH-77, 72 h; procedure, shortened: as §1

SMILES: COCCC(=O)N[C@@H](Cc1ccccc1)C(=O)N[C@@H](CC(C)C)B(O)O
- IC50 ([1]; read-out: IC50): 8.47 nM
- IC50 [2]: 11.5 nM
- IC50 [3]: 7.32 nM
- IC50 [4]: 9.03 nM

SMILES: O=C(N[C@@H](Cc1ccccc1)C(=O)N[C@H](CB(O)O)c1ccccc1)c1ccccc1
- IC50 [1]: Not Active

SMILES: COCC(=O)N[C@@H](Cc1ccccc1)C(=O)N[C@@H](CC(C)C)B(O)O
- IC50 ([1]; read-out: IC50): 6.31 nM
- IC50 [2]: 6.04 nM
- IC50 [3]: 4.56 nM
- IC50 [4]: 5.72 nM

SMILES: CC(C)C[C@H](NC(=O)[C@H](Cc1ccccc1)NC(=O)CC(C)(C)C)B(O)O
- IC50 ([1]; read-out: IC50): 4.69 nM
- IC50 [2]: 8.01 nM
- IC50 [4]: 8.31 nM

SMILES: CC(C)C[C@@H](NC(=O)CC(NC(=O)[C@H]1CCCc2ccccc21)c1cccc(F)c1)B(O)O (some centres undefined)
- IC50 ([1]; read-out: IC50): 1.02 nM

SMILES: CC(C)C[C@H](NC(=O)[C@H](Cc1ccccc1)NC(=O)C1CCCC1)B(O)O
- IC50 ([1]; read-out: IC50): 4.82 nM
- IC50 [2]: 2.48 nM
- IC50 [4]: 3.87 nM

SMILES: O=C(N[C@@H](Cc1ccccc1)C(=O)N[C@@H](CCc1ccccc1)CB(O)O)c1ccccc1
- IC50 [1]: Not Active

SMILES: CC(C)C[C@@H](CB(O)O)NC(=O)[C@H](Cc1ccccc1)NC(=O)c1ccccc1
- IC50 [1]: Not Active

SMILES: O=C(N[C@@H](Cc1ccccc1)C(=O)N[C@H](CB(O)O)c1ccccc1)c1cnccn1
- IC50 [1]: Not Active

SMILES: O=C(N[C@@H](Cc1ccccc1)C(=O)N[C@@H](CCc1ccccc1)CB(O)O)c1cnccn1
- IC50 [1]: Not Active

SMILES: CCCC(=O)N[C@@H](Cc1ccccc1)C(=O)N[C@@H](CC(C)C)B(O)O
- IC50 ([1]; read-out: IC50): 6.94 nM
- IC50 [2]: 8.51 nM
- IC50 [3]: 5.61 nM
- IC50 [4]: 7.87 nM

SMILES: CC(C)C[C@@H](CB(O)O)NC(=O)[C@H](Cc1ccccc1)NC(=O)c1cnccn1
- IC50 [1]: Not Active

SMILES: CC(C)C[C@H](NC(=O)[C@H](Cc1ccccc1)NC(=O)[C@H]1CCCc2ccccc21)B(O)O
- IC50 ([1]; read-out: IC50): 1.2 nM

SMILES: CC(C)C[C@H](NC(=O)[C@H](Cc1ccccc1)NC(=O)c1cccc2c1CCCC2)B(O)O
- IC50 ([1]; read-out: IC50): 1.6 nM

SMILES: CC(C)C[C@H](NC(=O)[C@H](Cc1ccccc1)NC(=O)c1cnccn1)B(O)O [BORTEZOMIB]
- IC50 [2]: 5.73 nM
- IC50 [4]: 6.07 nM
